Our source for the Activity values is ChEMBL document CHEMBL1149489, “Synthesis and biological evaluation of benzamides and benzamidines as selective inhibitors of VEGFR tyrosine kinases” (Bioorg Med Chem Lett, 2006).

Activity calls are given as the source filed them. The calls are words filed in the database; no cut-off is given here.

Sequence of Epidermal growth factor receptor (Homo sapiens) (P00533 whole entry): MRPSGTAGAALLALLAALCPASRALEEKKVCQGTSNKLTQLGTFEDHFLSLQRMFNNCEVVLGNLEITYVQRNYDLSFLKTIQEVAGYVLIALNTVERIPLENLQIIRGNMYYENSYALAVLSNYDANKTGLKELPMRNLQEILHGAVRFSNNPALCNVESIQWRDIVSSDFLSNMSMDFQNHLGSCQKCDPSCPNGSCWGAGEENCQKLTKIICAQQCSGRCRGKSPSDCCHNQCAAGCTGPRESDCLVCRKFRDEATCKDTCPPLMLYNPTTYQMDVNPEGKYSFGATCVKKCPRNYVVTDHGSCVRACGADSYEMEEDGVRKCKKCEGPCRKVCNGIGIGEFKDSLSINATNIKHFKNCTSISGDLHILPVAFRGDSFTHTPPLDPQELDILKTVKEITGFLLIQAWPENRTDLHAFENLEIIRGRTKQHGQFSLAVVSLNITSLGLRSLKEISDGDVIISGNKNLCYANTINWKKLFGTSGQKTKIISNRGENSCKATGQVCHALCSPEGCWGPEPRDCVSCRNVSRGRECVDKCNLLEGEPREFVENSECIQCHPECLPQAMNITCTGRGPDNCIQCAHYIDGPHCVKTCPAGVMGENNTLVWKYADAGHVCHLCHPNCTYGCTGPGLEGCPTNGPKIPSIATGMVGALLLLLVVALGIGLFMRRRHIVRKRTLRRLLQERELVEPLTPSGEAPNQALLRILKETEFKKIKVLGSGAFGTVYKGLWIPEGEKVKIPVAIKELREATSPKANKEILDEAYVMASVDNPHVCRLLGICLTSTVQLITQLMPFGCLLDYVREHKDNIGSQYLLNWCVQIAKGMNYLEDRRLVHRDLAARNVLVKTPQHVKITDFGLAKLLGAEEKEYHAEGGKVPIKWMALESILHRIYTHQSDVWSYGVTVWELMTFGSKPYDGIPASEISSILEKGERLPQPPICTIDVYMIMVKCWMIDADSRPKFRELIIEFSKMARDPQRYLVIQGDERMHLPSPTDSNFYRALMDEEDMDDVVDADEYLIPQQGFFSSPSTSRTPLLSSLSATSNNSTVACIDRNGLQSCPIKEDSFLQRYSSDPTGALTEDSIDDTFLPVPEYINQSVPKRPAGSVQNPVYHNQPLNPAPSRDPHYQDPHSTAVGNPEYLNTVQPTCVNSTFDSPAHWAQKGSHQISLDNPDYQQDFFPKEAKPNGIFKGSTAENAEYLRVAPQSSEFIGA

This assay has as its target Epidermal growth factor receptor (Homo sapiens) (UniProt P00533). As to the kind of experiment: Inhibition of EGFR at 10 uM. A digest of the protocol:
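ELISA autophosphorylation-type assay. Wells were coated overnight at 4 °C with 50 µg/ml poly(Glu:Tyr, 4:1) in PBS. The kinase reaction ran 20 min in 50 mM HEPES, 125 mM NaCl, 10 mM MgCl2, pH 7.4, with 100 µM ATP and compound at 10 µM. Phosphotyrosine was detected with HRP anti-phosphotyrosine antibody and TMB, acid-stopped, and read at A450.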
As to `N=C(Nc1ccc(Cl)cc1)c1ccccc1OCc1ccncc1`, the result was inactive.

`N=C(Nc1ccc(Cl)cc1)c1ccccc1NCc1ccncc1`: the result was inactive. Turning to `COc1cc(OCc2ccncc2)c(C(=N)Nc2ccccc2Cl)cc1OC`, the result was inactive. For the compound `COc1cc(NCc2ccncc2)c(C(=N)Nc2ccccc2Cl)cc1OC`, the outcome was inactive.

As for `N=C(Nc1ccccc1Cl)c1ccccc1OCc1ccncc1`, the result was inactive. Take `COc1cc(NCc2ccncc2)c(C(=O)Nc2cnccn2)cc1OC`: the outcome was inactive.

As to `COc1cc(NCc2ccncc2)c(C(=O)Nc2ncccn2)cc1OC`, the result was inactive.

In the case of `O=C(Nc1ncccn1)c1ccccc1NCc1ccncc1`, the outcome was inactive.

`COc1cc(OCc2ccncc2)c(C(=O)Nc2ccccc2C(F)(F)F)cc1OC`: the outcome was inactive. Consider `O=C(Nc1ccccn1)c1ccccc1NCc1ccncc1`, for which the outcome was inactive. As for `O=C(Nc1cnccn1)c1ccccc1NCc1ccncc1`, the entry is “inactive”; as for `COc1cc(OCc2ccncc2)c(C(=N)Nc2ccccc2C(F)(F)F)cc1OC`, “inactive”. As for `N=C(Nc1ccccc1C(F)(F)F)c1ccccc1OCc1ccncc1`, the entry is “inactive”; as for `N=C(Nc1ccccc1C(F)(F)F)c1ccccc1NCc1ccncc1`, “inactive”. Consider `COc1cc(OCc2ccncc2)c(C(=O)Nc2ncccn2)cc1OC`, for which the outcome was inactive.

As for `COc1cc(OCc2ccncc2)c(C(=O)Nc2ccc(Cl)cc2)cc1OC`, the outcome was inactive. Turning to `COc1cc(NCc2ccncc2)c(C(=N)Nc2ccc(Cl)cc2)cc1OC`, the result was inactive. In the case of `COc1cc(OCc2ccncc2)c(C(=O)Nc2ccccn2)cc1OC` it was “inactive”; in that of `COc1cc(OCc2ccncc2)c(C(=O)Nc2ccccc2Cl)cc1OC`, “inactive”. As for `COc1cc(NCc2ccncc2)c(C(=O)Nc2ccccn2)cc1OC`, the outcome was inactive. With `COc1cc(NCc2ccncc2)c(C(=N)Nc2ccccc2C(F)(F)F)cc1OC`, the result was inactive. Consider `N=C(Nc1ccccc1Cl)c1ccccc1NCc1ccncc1`, for which the outcome was inactive.

`COc1cc(OCc2ccncc2)c(C(=N)Nc2ccc(Cl)cc2)cc1OC`: the outcome was inactive. As to `O=C(Nc1ccccc1Cl)c1ccccc1OCc1ccncc1`, the outcome was inactive.

For `COc1cc(OCc2ccncc2)c(C(=O)Nc2cnccn2)cc1OC`, the outcome was inactive. On to `O=C(Nc1ccccc1C(F)(F)F)c1ccccc1OCc1ccncc1`, for which the result was inactive.
